Measured values taken from ChEMBL document CHEMBL5674876, “Epigenetic Activation of Pro-angiogenic Signaling Pathways in Human Endothelial Progenitors Increases Vasculogenesis” (Stem Cell Reports, 2017).
Calls of active or inactive are those of the source. The calls are words filed in the database; no cut-off is given here.

Key:
HUVEC [1] = experiment: Effect on pro-angiogenic property in human umbilical cord derived endothelial colony forming cells assessed as cell migration treated at 330 nM for 10 hrs measured by crystal violet staining analysis based gap closure assay; assay type: functional
HUVEC [2] = experiment: Effect on pro-angiogenic property in human umbilical cord derived endothelial colony forming cells assessed as formation of capillary network on matrigel at 330 nM; assay type: functional, cell-based
Method in brief: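 Drug- or vehicle-pretreated ECFCs seeded at 5,000 cells/well on phenol-red-free growth-factor-reduced Matrigel in duplicate; after 24 hr stained with 5 μg/mL calcein 5 min at 37°C, imaged at 2.5×. Total tube length expressed as percentage of vehicle control ±SEM, three independent experiments.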

CC(/C=C/C(=O)NO)=C\[C@@H](C)C(=O)c1ccc(N(C)C)cc1
Activity (HUVEC [1]): Active | Activity (HUVEC [2]): Active
